Here are results for 15 compounds from ChEMBL document CHEMBL1121660, “Haloacetamido analogues of 2-amino-2-deoxy-D-mannose. Syntheses and effects on tumor-bearing mice” (J Med Chem, 1981).

Data set [1] deals with L1210. Nature of the data set: Percent of control (thymidine incorporation in vitro) at 2.5 mM in L1210 leukemia cells in vitro of B6D2F1 mice. The class given is functional, Mus musculus.
The subject of data set [2] is L1210. Nature of the data set: Compound was tested for concentration that inhibited thymidine incorporation in vitro by 50%. The class given is functional, cell-based, Mus musculus. An outline of the steps:
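Ascites L1210 cells from DBA/2 passage hosts (harvested 5 days after ip implant of 10⁶ cells), washed in 0.85% NaCl and suspended at 2 × 10⁷/mL in RPMI-1640. Exposed 1 h at 37 °C in RPMI-1640 with 10% FBS; tetra-O-acetates added from ethanol solution, free sugars dissolved directly in medium. Cells washed and plated, then pulsed with [³H]thymidine (1.0 μCi/well) for 15 h. TCA-washed cells counted by scintillation. Ethanol-matched controls. IC50 reported as mean ± SE (≥3 determinations) or range (2).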

Data set [3] has as its system Mus musculus. Nature of the data set: In vivo chemotherapy of Ehrlich tumor in B6D2F1 mice at a dose of 0.35 (mmol/kg)/day expressed as number days after tumor challenge. The class given is functional.
Data set [4] concerns Mus musculus. Nature of the data set: In vivo chemotherapy of Ehrlich tumor in B6D2F1 mice at a dose of 0.71 (mmol/kg)/day was expressed as number of survivors on 60-day/number of treated; 1/8. It counts as functional.
Data set [5] has as its system Mus musculus. Nature of the data set: In vivo chemotherapy of Ehrlich tumor in B6D2F1 mice at a dose of 0.71 (mmol/kg)/day was expressed as number of survivors on 60-day/number of treated; 4/8. It counts as functional.
Data set [6] concerns Mus musculus. Briefly: In vivo chemotherapy of Ehrlich tumor in B6D2F1 mice at a dose of 0.71 (mmol/kg)/day was expressed as number of survivors on 60-day/number of treated; 8/8. The class given is functional.
Data set [7] in a line: Compound was tested for lethal dose administered in single dose intraperitoneally that killed 50% of the animals. It counts as ADME, organism-based. Particulars: mouse, in vivo, ip.
The test system of data set [8] is Mus musculus. Briefly: In vivo chemotherapy of Ehrlich tumor in B6D2F1 mice at a dose of 0.42 (mmol/kg)/day expressed as number days after tumor challenge. It counts as functional.
In data set [9] the test system is Mus musculus. Nature of the data set: In vivo chemotherapy of Ehrlich tumor in B6D2F1 mice at a dose of 0.42 (mmol/kg)/day was expressed as number of survivors on 60-day/number of treated;0/8. The class given is functional.
Data set [10] relates to Mus musculus. Nature of the data set: In vivo chemotherapy of Ehrlich tumor in B6D2F1 mice at a dose of 3.7 (mmol/kg)/day expressed as number days after tumor challenge. The class given is functional.
The test system of data set [11] is Mus musculus. Briefly: In vivo chemotherapy of Ehrlich tumor in B6D2F1 mice at a dose of 3.7 (mmol/kg)/day was expressed as number of survivors on 60-day/number of treated; 1/5. It counts as functional.
In data set [12] the test system is Mus musculus. Nature of the data set: In vivo chemotherapy of Ehrlich tumor in B6D2F1 mice at a dose of 3.2 (mmol/kg)/day expressed as number days after tumor challenge. The class given is functional.
Data set [13] deals with Mus musculus. Briefly: In vivo chemotherapy of Ehrlich tumor in B6D2F1 mice at a dose of 2.5 (mmol/kg)/day was expressed as number of survivors on 60-day/number of treated; 3/8. The class given is functional.
The test system of data set [14] is Mus musculus. Briefly: In vivo chemotherapy of Ehrlich tumor in B6D2F1 mice at a dose of 2.5 (mmol/kg)/day was expressed as number of survivors on 60-day/number of treated; 5/8. It counts as functional.
Data set [15] deals with Mus musculus. Nature of the data set: In vivo chemotherapy of Ehrlich tumor in B6D2F1 mice at a dose of 3.2 (mmol/kg)/day was expressed as number of survivors on 60-day/number of treated;2/4. The class given is functional.
For data set [16], the system named is Mus musculus. Nature of the data set: In vivo chemotherapy of Ehrlich tumor in B6D2F1 mice at a dose of 0.12 (mmol/kg)/day expressed as number days after tumor challenge. The class given is functional.
Data set [17] relates to Mus musculus. Nature of the data set: In vivo chemotherapy of Ehrlich tumor in B6D2F1 mice at a dose of 0.42 (mmol/kg)/day was expressed as number of survivors on 60-day/number of treated; 0/5. The class given is functional.
For data set [18], the system named is Mus musculus. Briefly: In vivo chemotherapy of Ehrlich tumor in B6D2F1 mice at a dose of […] (mmol/kg)/day expressed as number days after tumor challenge. The class given is functional.
The subject of data set [19] is Mus musculus. Briefly: In vivo chemotherapy of Ehrlich tumor in B6D2F1 mice at a dose of 0.13 (mmol/kg)/day expressed as number days after tumor challenge. The class given is functional.
For data set [20], the system named is Mus musculus. Briefly: In vivo chemotherapy of Ehrlich tumor in B6D2F1 mice at a dose of 0.22 (mmol/kg)/day expressed as number days after tumor challenge. It counts as functional.
In data set [21] the test system is Mus musculus. Nature of the data set: In vivo chemotherapy of Ehrlich tumor in B6D2F1 mice at a dose of 0.13 (mmol/kg)/day was expressed as number of survivors on 60-day/number of treated; 3/8. It counts as functional.
For data set [22], the system named is Mus musculus. Nature of the data set: In vivo chemotherapy of Ehrlich tumor in B6D2F1 mice at a dose of 0.19 (mmol/kg)/day expressed as 60-day survivors (number of survivors/number of treated); 1/8. The class given is functional.
The subject of data set [23] is Mus musculus. Nature of the data set: In vivo chemotherapy of Ehrlich tumor in B6D2F1 mice at a dose of 0.19 (mmol/kg)/day was expressed as number of survivors on 60-day/number of treated; 1/8. It counts as functional.
The subject of data set [24] is Mus musculus. Nature of the data set: In vivo chemotherapy of Ehrlich tumor in B6D2F1 mice at a dose of 0.22 (mmol/kg)/day was expressed as number of survivors on 60-day/number of treated; 4/4.

The structures appear in SMILES notation.

`O=C(CBr)NC1C(O)OC(CO)C(O)C1O` (stereo in doubt; form 3): the “Thymidine incorporation (% of control)” value in the data set with L1210 [1] is on record as 95%.

`CC(=O)OCC1OC(OC(C)=O)C(NC(=O)CCl)C(OC(C)=O)C1OC(C)=O` (stereo in doubt; form 3) displayed an IC50 with L1210 [2] (l1210) of 143 µM. For the same compound, the Days in the data set on Mus musculus [3] worked out at 3. Moreover, the Survivors in the data set on Mus musculus [4] stood at 1; in the data set on Mus musculus [5], 4; with Mus musculus [6], 8. This compound also yielded an LD50 in data set [7] of 1600 µmol/kg.

`O=C(CBr)NC1C(O)OC(CO)C(O)C1O` (stereo in doubt; form 2): the “Thymidine incorporation (% of control)” value in the data set on L1210 [1] is recorded as 68%.

Turning to `O=C(CF)NC1C(O)OC(CO)C(O)C1O` (stereo in doubt; form 1), in the data set on L1210 [1], the “Thymidine incorporation (% of control)” value is reported as 93%. In addition, in the data set on Mus musculus [8], the Days came to 2. In the data set on Mus musculus [9], this compound yielded a Survivors of 0.

As to `O=C(CCl)NC1C(O)OC(CO)C(O)C1O` (stereo in doubt; form 2), the Days in the data set on Mus musculus [10] was 4. The same compound returned a Survivors in the data set with Mus musculus [11] of 1.

For `O=C(CBr)NC1C(O)OC(CO)C(O)C1O` (stereo in doubt; form 1), in the data set on L1210 [1], the “Thymidine incorporation (% of control)” value was 79%. In addition, the Days with Mus musculus [12] is listed as 4. Moreover, the Survivors with Mus musculus [13] came out at 3; in the data set with Mus musculus [14], 5; with Mus musculus [15], 2. In data set [7], this compound showed an LD50 of over 3200 µmol/kg.

In the case of `CC(=O)OCC1OC(OC(C)=O)C(NC(=O)CBr)C(OC(C)=O)C1OC(C)=O` (stereo in doubt; form 1), the LD50 in [7] was found to be 240 µmol/kg.

In the data set on L1210 [2] (l1210), `CC(=O)OCC1OC(OC(C)=O)C(NC(=O)CBr)C(OC(C)=O)C1OC(C)=O` (stereo in doubt; form 2) registered an IC50 of 6.5 µM.

Regarding `O=C(CCl)NC1C(O)OC(CO)C(O)C1O` (stereo in doubt; form 1), the “Thymidine incorporation (% of control)” value with L1210 [1] was 51%.

In the data set with L1210 [2] (l1210), `CC(=O)OCC1OC(OC(C)=O)C(NC(=O)CCl)C(OC(C)=O)C1OC(C)=O` (stereo in doubt; form 1) registered an IC50 of 220 µM.

For the compound `O=C(CCl)NC1C(O)OC(CO)C(O)C1O` (stereo in doubt; form 3), in the data set with L1210 [1], the “Thymidine incorporation (% of control)” value was 97%.

In the data set with Mus musculus [16], `CC(=O)OCC1OC(OC(C)=O)C(NC(=O)CF)C(OC(C)=O)C1OC(C)=O` (stereo in doubt; form 3) displayed a Days of 1. In addition, in the data set with Mus musculus [17], the Survivors is 0.

Take `CC(=O)OCC1OC(OC(C)=O)C(NC(=O)CCl)C(OC(C)=O)C1OC(C)=O` (stereo in doubt; form 2): in the data set with L1210 [2] (l1210), the half-inhibitory concentration (IC50) was found to be 425 µM.

Compound `CC(=O)OCC1OC(OC(C)=O)C(NC(=O)CBr)C(OC(C)=O)C1OC(C)=O` (stereo in doubt; form 3) displayed an IC50 with L1210 [2] (Mus musculus, L1210) of 9.4 µM. Moreover, the Days in the data set on Mus musculus [18] is 3; with Mus musculus [19], 1; in the data set on Mus musculus [20], 1. The Survivors in the data set with Mus musculus [21] stood at 3; with Mus musculus [22] it was 1; with Mus musculus [23] it was 1; in the data set on Mus musculus [24], 4.

Compound `CC(=O)OCC1OC(OC(C)=O)C(NC(=O)CF)C(OC(C)=O)C1OC(C)=O` (stereo in doubt; form 2) registered a 50% inhibitory concentration (IC50) in the data set on L1210 [2] (Mus musculus, L1210) of over 1000 µM.
